Assay outcomes from PubChem.
This is a sample that favours compounds with a hit; in the whole collection about 2.4% have one here.
SENP1 inh: blocks the human SENP1 SUMO protease catalytic domain | Q9P0U3 | recombinant SENP1 catalytic domain, CyPet-SUMO1-YPet FRET cleavage | inhibition, % at 10 µM | 360,000 tested, 0.21% active;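 active means inhibition at least 30% at 10 µM, raw YFP signal under a set limit, fluorescence ratio 0.5 to 1.5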;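 further: 0% = enzyme with DMSO and 100% = no enzyme wells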
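Test system: hSENP1 catalytic domain, recombinant; Amount: 20 pM final SENP1 enzyme; Medium: Tris pH 8 buffer plus EDTA, NaCl, BME, BSA, NP40, catalase; Schedule: 50 min enzyme reaction, room temperature, light-protected; Technique: FRET fluorescence in CFP and YFP emission channels; Controls: no-enzyme wells low, DMSO-plus-enzyme wells high control.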
NRP1-CendR mod: NRP-1/CendR interaction modulation; O14786; AID 602438; 360,000 tested, 0.85% active; FAM-RPARPAR peptide binding to NRP-1, fluorescence polarization; inhibition, % at 25 µM;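 active means inhibition or corrected inhibition above about 18%, plus a signal ratio from 0.5 to 1.5, limit read from the data, passing the limit was not always enough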
Target sequence (O14786 whole entry, looked up): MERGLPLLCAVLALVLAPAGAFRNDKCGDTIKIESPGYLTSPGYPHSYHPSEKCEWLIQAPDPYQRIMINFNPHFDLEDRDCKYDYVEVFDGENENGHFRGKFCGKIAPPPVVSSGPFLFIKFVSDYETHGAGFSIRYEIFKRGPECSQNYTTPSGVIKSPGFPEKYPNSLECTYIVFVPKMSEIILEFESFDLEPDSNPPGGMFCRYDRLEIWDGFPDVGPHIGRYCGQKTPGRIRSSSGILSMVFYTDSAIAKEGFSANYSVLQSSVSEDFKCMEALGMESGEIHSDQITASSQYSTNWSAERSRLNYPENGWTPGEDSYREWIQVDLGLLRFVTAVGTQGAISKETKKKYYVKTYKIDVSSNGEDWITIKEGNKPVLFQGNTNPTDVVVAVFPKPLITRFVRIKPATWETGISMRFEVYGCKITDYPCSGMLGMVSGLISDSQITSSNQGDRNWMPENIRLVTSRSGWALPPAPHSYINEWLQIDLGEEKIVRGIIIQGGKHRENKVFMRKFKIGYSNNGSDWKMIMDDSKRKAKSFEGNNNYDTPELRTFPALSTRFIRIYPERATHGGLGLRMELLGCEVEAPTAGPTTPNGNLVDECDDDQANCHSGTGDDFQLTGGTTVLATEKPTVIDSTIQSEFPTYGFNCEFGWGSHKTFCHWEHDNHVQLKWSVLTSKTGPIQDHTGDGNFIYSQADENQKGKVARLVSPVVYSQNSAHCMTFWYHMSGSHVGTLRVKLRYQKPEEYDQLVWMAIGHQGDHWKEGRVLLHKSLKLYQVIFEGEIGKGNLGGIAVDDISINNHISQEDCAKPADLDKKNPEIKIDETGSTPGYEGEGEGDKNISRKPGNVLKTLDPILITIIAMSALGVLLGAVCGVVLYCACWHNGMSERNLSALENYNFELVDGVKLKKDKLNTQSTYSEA
MT1-MMP act inh: inhibitors of human MT1-MMP activation; GFP/RFP ratio change, % at 20 µM; HT1080 RFP-PRO-GFP cells, GFP/RFP ratio fluorescence, overnight; percent of plate control window, DMSO zero; 360,000 tested, 0.061% active; AID 651647; P50281;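 active means GFP/RFP ratio change of at least 30% with cell ATP level not reduced by more than half and red fluorescence within 50% of control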
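Test system: HT1080 RFP-PRO-GFP cells; Benchmarks: DMSO and RFP-L50D-GFP cell wells; Timing: cells overnight before dosing, compound overnight, 37 °C, 5% CO2; Compound: one 20 µM compound dose with 1% DMSO; Read-out: GFP/RFP fluorescence ratio.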
Myeloid diff MLP: promotes myeloid progenitor differentiation; AID 624256; ER-HoxA9 myeloid progenitors, lysozyme-GFP differentiation, flow cytometry; calls only at 10 µM; 360,000 tested, 1% active;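 active means normalized GFP-positive differentiation at or above the plate's own cutoff, the solvent-only control mean plus 3 SD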;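 further: cells exposed to compound for four days before flow analysis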
DAGLB inhibitor: blocks human DAGLB lipase activity; Q8NCG7; HEK293T DAGLB membrane lysate, EnzChek fluorogenic substrate; inhibition, % at 5.17 µM; 340,000 tested, 0.059% active; in the data active means inhibition above about 34%;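 further: 0% = enzyme with vehicle and 100% = wells lacking enzyme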
beta cell repl: MIN6 beta-cell proliferation induction. MIN6 cells proliferation, ATPlite luminescence, 48 h; cells starved in 0.2% serum; 100% = growth in 10% serum. 330,000 tested, 0.29% active. proliferation, % at 10 µM;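 active means compounds whose signal lies at least 3.5 SD above the mean of all wells on their plate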;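 further: 0% = DMSO-treated cells in low-serum medium and 100% = 10% serum control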
An asterisk follows results filed as active; i = inactive; ? = inconclusive; . = no result given; + = active, no number.

SMILES | SENP1 inh | NRP1-CendR mod | MT1-MMP act inh | Myeloid diff MLP | DAGLB inhibitor | beta cell repl
COC(=O)c1nc2n(n1)C(c1ccccc1OC)C1=C(CCCC1=O)N2 (stereo unspecified) | 0.1 | 10.4 | 0.2 | i | 3.1 | -1.5
CC[C@]12C(=O)N(C)C[C@H]([C@@H]3C(=O)N(Cc4ccccc4)C(=O)[C@@H]31)N2C(=O)c1ccccc1 | 0.4 | 7.2 | 2.3 | + | 0.0 | .
COc1ccc([C@H]2CC(=O)C=C(c3cc(Br)ccc3OC)C2)cc1 | 1.6 | -4.0 | -1.1 | + | -5.5 | -4.0
COc1ccccc1NC(=O)CCC(=O)c1ccc(-c2ccccc2)cc1 | 15.3 | -33.9 | -2.7 | + | -8.2 | 0.0
O=C(COC(=O)c1ccc(NS(=O)(=O)c2ccc(F)c(F)c2)cc1)NCC1CCCO1 (stereo unspecified) | 3.1 | -7.5 | 4.8 | i | 0.0 | 0.2
N#CCC(=O)Nc1ccc(C(=O)OCc2ccccc2Oc2ccccc2)cc1 | -7.6 | -2.3 | -6.1 | + | -5.5 | -3.0
Cc1ccc(S(=O)(=O)N2C[C@H]3[C@H]4C(=O)N(Cc5ccccc5)C(=O)[C@H]4CC(=O)[C@H]3[C@@H]2c2cccc3ccccc23)cc1 | -21.6 | 9.1 | 1.8 | i | . | .
O=C(Nc1cc(Cl)ccc1-n1cncn1)c1ccc([N+](=O)[O-])s1 | -6.1 | -27.6 | -88.9 | + | 2.8 | -7.2
CCc1ccc(-c2cc(C(F)(F)F)n3nc(C(=O)Nc4c(C)nn(Cc5ccccc5Cl)c4C)cc3n2)s1 | -26.4 | -13.6 | 2.3 | i | 1.3 | -2.6
Cc1ccc(S(=O)(=O)CCC(=O)c2ccc(F)cc2)cc1 | 2.0 | 15.5 | -0.7 | ? | 0.1 | -6.8
O=c1cc(-c2ccc(O)cc2)oc2cc(O)cc(O)c12 | -4.6 | -9.9 | -14.6 | i | -1.3 | -6.3
Cn1c(=O)c2c(nc(SCC(=O)N3CCc4ccccc4C3)n2C)n(C)c1=O | 0.7 | 15.0 | 2.2 | i | -0.8 | -0.6
O=C(N/N=C/c1ccc([N+](=O)[O-])s1)c1cccc(Br)c1 | -5.4 | -7.0 | -6.5 | + | -1.9 | -6.0
CCCCN1CC[C@H]2C=CC[C@@H](C(=O)Nc3ccc(Cl)cc3Cl)[C@H]2C1=O | 0.5 | 33.5* | -2.9 | i | -9.3 | -1.6
O=C(NCc1cccnc1)c1cccc(NS(=O)(=O)c2ccc(Br)cc2)c1 | -0.2 | 1.7 | . | . | 0.1 | -1.5
Oc1ccc(/C=N/Nc2ccnc3cc(Cl)ccc23)c(O)c1 | -35.5 | -14.1 | -3.3 | + | 0.5 | -3.6
Cc1ccc(NC(=O)C2CCN(S(C)(=O)=O)CC2)c(C)c1 | 0.7 | 0.5 | -0.5 | i | 1.4 | -0.9
O=C1N/C(=C\c2ccccc2)c2ccccc21 | 1.1 | 7.7 | -1.1 | + | 0.1 | -3.0
COc1ccc(OCCOC(=O)c2cc(S(=O)(=O)N3CCOCC3)c(Cl)cc2Cl)cc1 | 4.6 | 8.5 | 2.9 | i | -8.8 | -6.9
CN(C)/C=C(\C=O)c1ncc(C(F)(F)F)cc1Cl | -1.5 | 10.2 | -7.3 | i | 1.6 | 0.8
C=CCN1C=C2C(=O)C(C)(OC(=O)c3cccs3)C(=O)C=C2C=C1CCCC(=O)OC (stereo unspecified) | -25.3 | 28.5* | 2.5 | i | -1.0 | -1.4
Fc1ccc(N/N=C/c2ccc(N3CCOCC3)cc2)c(F)c1 | -1.6 | -2.3 | 0.8 | i | 1.6 | -3.2
OCC[C@@H]1C[C@H](O)[C@@H](O)[C@@]2(CCCO2)O1 | 0.5 | 24.2* | -1.1 | i | 0.3 | -1.1
Cc1ccc(C)c(NC(=O)COC(=O)c2cccc(S(=O)(=O)N3CCCC3)c2)c1 | 1.9 | -1.9 | 4.0 | i | -2.2 | .
CC(C)CNS(=O)(=O)c1ccc(CCC(=O)NCc2cccnc2)cc1 | 1.4 | 4.7 | -6.9 | + | -1.7 | -2.9
SMILES | SENP1 inh | NRP1-CendR mod | MT1-MMP act inh | Myeloid diff MLP | DAGLB inhibitor | beta cell repl
CCOc1ccc(N=Cc2ccc([N+](=O)[O-])cc2)c(O)c1 | 39.0* | -2.8 | 1.8 | i | 2.6 | .
Cc1cccc(C)c1NC(=O)C(c1ccccc1OC(F)(F)F)N1CCN(c2ccc(F)cc2)CC1 (stereo unspecified) | 2.4 | -8.2 | -9.1 | i | . | .
CCOc1ccc(OCC)c(NC(=O)C2CCN(c3cnccn3)CC2)c1 | -2.0 | 1.7 | -1.6 | i | -0.9 | 0.8
O=C1/C(=C\c2cc(Br)cc(Br)c2O)SC(=S)N1Cc1ccccc1 | 14.3 | -124.5 | 5.9 | i | 11.1 | -6.3
COc1ccc(Cc2c(O)nc(SCC(=O)N3CCCCCC3)[nH]c2=O)cc1 | 0.1 | 1.7 | -1.6 | i | 1.2 | -0.2
Clc1ccc(-c2nc3cc(CN4CCCCC4)ccc3o2)cc1 | 1.0 | -2.8 | -0.2 | i | -0.4 | .
Nc1ccc(-c2c3ccc(=O)cc-3oc3cc(O)ccc23)cc1C(=O)O | 51.0 | 141.6 | -52.1 | + | -268.5 | 0.6
CCc1nc2ccc(C(=O)NCCc3ccc(OC)c(OC)c3)cc2nc1CC | 0.0 | 4.9 | 4.2 | i | -1.3 | -1.8
Cc1ccc(CNS(=O)(=O)c2cc3c(cc2C)NC(=O)CO3)cc1 | -1.7 | 3.0 | 3.4 | i | 0.1 | -0.3
Cn1c(=O)oc2cc(S(=O)(=O)Nc3ccccc3O)ccc21 | 1.4 | 34.9* | -2.2 | i | -4.6 | -3.1
O=C(CCn1ccc2cc(S(=O)(=O)N3CCCC3)ccc21)NCCc1ccccc1 | 0.4 | -0.2 | -1.3 | + | 1.1 | -1.1
CC(=O)Nc1cccc(NC(=O)CS(=O)(=O)c2cn(CC(=O)N3CCOCC3)c3ccccc23)c1 | 1.6 | 3.2 | 2.9 | i | -0.2 | 3.3
COc1ccc(CCNC(=O)C(C)n2nc(C)c3c(C)n(-c4ccc(C)cc4)nc3c2=O)c(OC)c1 (stereo unspecified) | 0.8 | 0.3 | 8.7 | ? | 1.2 | -2.9
Cc1cc(N2CCCC2)ccc1/C=C1/C(=O)N(C)C(=S)N1C | 66.1* | -82.9 | -113.1 | + | 5.1 | -2.4
O=C(COC(=O)c1cc(S(=O)(=O)N2CCOCC2)ccc1Cl)c1ccc[nH]1 | -3.1 | -1.4 | -2.1 | + | 2.2 | .
COc1cc2cc(C(C)(C)O)oc(=O)c2cc1OC | 0.5 | 4.0 | 0.8 | i | 0.7 | 1.4
CC(=O)c1ccc(N2CCN(S(=O)(=O)c3ccc4c(c3)NC(=O)CC(=O)N4)CC2)cc1 | -0.7 | 1.0 | 0.1 | + | 0.9 | 0.9
Cc1ccc(C(=O)COC(=O)CNC(=O)Cc2ccccc2)cc1 | 0.0 | 8.6 | -2.7 | i | -1.3 | -2.5
Cc1ccc(S(=O)(=O)N2CCCc3cc(NC(=O)c4c(F)cccc4F)ccc32)cc1 | -0.4 | 7.4 | 2.1 | + | 0.1 | -4.5
O=C(N/N=C/c1ccncc1)c1cccc(S(=O)(=O)Nc2ccc(Cl)cc2)c1 | 3.1 | -15.9 | 1.9 | + | -4.3 | -3.0
